The source made the active and inactive calls. No cut-off for these calls is given here.
Key:
Type in all cases: cell-based
[1] = system: HEK293; assay: Activation of wild-type human SLACK expressed in HEK293 cells assessed as efficacy at 30 uM by thallium flux assay relative to control
[2] = system: HEK293; assay: (§1) Inhibition of wild-type human SLACK expressed in HEK293 cells by thallium flux assay
In short: (§2)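 Stable monoclonal HEK293 lines (WT or A934T SLACK) plated 20,000 cells/well; loaded 1 h at room temperature with Thallo-AM dye, 1.25 mM probenecid, masking dye, 0.3% Pluronic F-127 in buffer with 2.7 mM RbCl, pH 7.3. Compound preincubated 120 s, then Tl2SO4 stimulus (2.5 mM); fluorescence read 120 s. Concentration–response 1.5 nM–30 μM in half-log steps, ≥3 replicate wells.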

[3] = system: HEK293; assay: Inhibition of wild-type human SLACK expressed in HEK293 cells assessed as efficacy at 30 uM by thallium flux assay relative to control; in short: as §2
[4] = as §1; in short: as §2
[5] = Inhibition of wild-type human SLACK expressed in CHO cells by whole cell voltage clamp electrophysiology assay; settings: Cricetulus griseus
In short: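 Automated whole-cell patch clamp at room temperature. External (mM): NaCl 105, KCl 4, MgCl2 1, CaCl2 5, HEPES 10, NMDG-Cl 40, pH 7.4. Internal: NaCl 70, KF 70, KCl 10, EGTA 5, HEPES 5, pH 7.2. Concentrations 0.125–30 μM in half-log steps, ≥3 cells per series.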

[6] = system: CHO; assay: Inhibition of wild-type human SLACK expressed in CHO cells assessed as efficacy at 30 uM by whole cell voltage clamp electrophysiology assay; settings: Cricetulus griseus

In the case of `CCOc1ccccc1C(C)N1CC(c2nc(-c3ccsc3)no2)C1` (stereo unspecified), the Efficacy [1] is reported as < 10%.
For `COc1cccc(S(=O)(=O)N2CC(c3nc(-c4ccsc4)no3)C2)c1`, the inhibition [2] was “inactive” and the Efficacy [3] was “inactive”.
In the case of `CCOc1ccccc1S(=O)(=O)N1CC(c2nc(-c3ccc(F)cc3)c[nH]2)C1`, the Efficacy [1] is reported as 34%.
In the case of `CCOc1ccccc1NC(=O)N1CC(c2nc(-c3ccsc3)no2)C1`, the Efficacy [1] is reported as < 10%.
`CCOc1ccccc1S(=O)(=O)N1CC(c2nc(-c3ccccc3OC)no2)C1` showed an Efficacy [1] of 18%.
In the case of `O=S(=O)(c1ccccc1OC1CCCC1)N1CC(c2nc(-c3ccc(F)cc3)no2)C1`, the Efficacy [3] is reported as 93%.
In the case of `CCCCOc1ccccc1S(=O)(=O)N1CC(c2nc(-c3ccsc3)no2)C1`, the inhibition [2] is reported as “inactive” and the Efficacy [3] is reported as “inactive”.
For `CCCOc1ccccc1S(=O)(=O)N1CC(c2nc(-c3ccsc3)no2)C1`, the IC50 [4] was 2.6 µM and the Efficacy [3] was 87%.
Work on `O=S(=O)(c1cccn2ccnc12)N1CC(c2nc(-c3ccc(F)cc3)no2)C1` yielded an Efficacy ([1]; filed as activator) of 48%.
In the case of `O=S(=O)(c1ccc(C(F)(F)F)cc1)N1CC(c2nc(-c3ccsc3)no2)C1`, the inhibition [2] is reported as “inactive” and the Efficacy [3] is reported as “inactive”.
With `CCOc1ccccc1S(=O)(=O)N1CC(c2nnc(-c3ccc(F)cc3)o2)C1` the Efficacy [1] was < 10%.
`CCOc1ccccc1S(=O)(=O)N1CC(c2nc(-c3ccccc3)no2)C1` showed an Efficacy [3] of 51%.
In the case of `CCOc1ccccc1C(=O)N1CC(c2nc(-c3ccsc3)no2)C1`, the Efficacy [1] is reported as 18%.
`O=S(=O)(c1ccccc1C(F)(F)F)N1CC(c2nc(-c3ccsc3)no2)C1` showed an Efficacy [1] of 36%.
`O=S(=O)(c1ccccc1Cl)N1CC(c2nc(-c3ccsc3)no2)C1` showed an Efficacy ([1]; filed as activator) of 47%.
For `O=S(=O)(c1ccc(F)cc1)N1CC(c2nc(-c3ccsc3)no2)C1`, the inhibition [2] was “inactive” and the Efficacy [3] was “inactive”.
In the case of `CCOc1ccccc1S(=O)(=O)N1CC(c2nc(-c3ccccc3Cl)no2)C1`, the Efficacy [3] is reported as 81%.
In the case of `Cc1nnc2c(S(=O)(=O)N3CC(c4nc(-c5ccc(F)cc5)no4)C3)cccn12`, the inhibition [2] is reported as “inactive” and the Efficacy [3] is reported as “inactive”.
With `CCOc1ccccc1CC(=O)N1CC(c2nc(-c3ccsc3)no2)C1` the Efficacy [1] was 37%.
For `Cc1cccc(S(=O)(=O)N2CC(c3nc(-c4ccsc4)no3)C2)c1`, the Efficacy [1] was < 10%.
With `Cc1ccc(S(=O)(=O)N2CC(c3nc(-c4ccsc4)no3)C2)cc1` the inhibition [2] was “inactive” and the Efficacy [3] was “inactive”.
With `CCOc1ccccc1S(=O)(=O)N1CC(c2cc(-c3ccc(F)cc3)n[nH]2)C1` the Efficacy [1] was 24%.
With `CCOc1ccccc1S(=O)(=O)N1CC(c2nc(-c3cccnc3)no2)C1` the inhibition [2] was “inactive” and the Efficacy [3] was “inactive”.
With `CCOc1ccccc1S(=O)(=O)N1CC(c2nc(-c3ccco3)no2)C1` the Efficacy [3] was 44%.
In the case of `CCOc1ccccc1S(=O)(=O)N1CC(c2nc(-c3ccccc3C)no2)C1`, the Efficacy [1] is reported as < 10%.
For `CCOc1ccccc1S(=O)(=O)N1CC(c2nc(-c3ccc(C(F)(F)F)cc3)no2)C1`, the IC50 [4] was 3.8 µM and the Efficacy [3] was 95%.
In the case of `O=S(=O)(c1cccc2ccoc12)N1CC(c2nc(-c3ccc(F)cc3)no2)C1`, the Efficacy [1] is reported as 37%.
In the case of `CCOc1ccccc1S(=O)(=O)N1CC(c2nc(-c3ncccn3)no2)C1`, the inhibition [2] is reported as “inactive” and the Efficacy [3] is reported as “inactive”.
In the case of `O=S(=O)(c1cccn2cnnc12)N1CC(c2nc(-c3ccc(F)cc3)no2)C1`, the Efficacy [1] is reported as 14%.
For `O=S(=O)(c1cccc(Cl)c1)N1CC(c2nc(-c3ccsc3)no2)C1`, the inhibition [2] was “inactive” and the Efficacy [3] was “inactive”.
Work on `CCOc1ccccc1S(=O)(=O)N1CC(c2ncc(-c3ccc(F)cc3)o2)C1` yielded an Efficacy [1] of 37%.
With `CCNc1ccccc1S(=O)(=O)N1CC(c2nc(-c3ccsc3)no2)C1` the inhibition [2] was “inactive” and the Efficacy [3] was “inactive”.
With `CCOc1ccccc1S(=O)(=O)N1CC(c2nc(-c3ccc(Cl)cc3F)no2)C1` the IC50 [4] was 7.2 µM and the Efficacy [3] was 99%.
`CCOc1ccccc1OC(=O)N1CC(c2nc(-c3ccsc3)no2)C1` gave an Efficacy ([1]; filed as activator) of 50%.
In the case of `CCOc1ccccc1S(=O)(=O)N1CC(c2nc(-c3cccc(Cl)c3)no2)C1`, the inhibition [2] is reported as “inactive” and the Efficacy [3] is reported as “inactive”.
`Cc1cn2cccc(S(=O)(=O)N3CC(c4nc(-c5ccc(F)cc5)no4)C3)c2n1` showed an Efficacy [1] of 19%.
For `CCOc1ccccc1S(=O)(=O)N1CC(c2nc(-c3ccncc3)no2)C1`, the inhibition [2] was “inactive” and the Efficacy [3] was “inactive”.
`O=S(=O)(c1ccccc1OCC1CCC1)N1CC(c2nc(-c3ccc(F)cc3)no2)C1` gave an Efficacy [3] of 88%.
`CCOc1ccccc1S(=O)(=O)N1CC(c2nc(-c3cccs3)no2)C1` showed an IC50 [4] of 6.9 µM and an Efficacy [3] of 99%.
In the case of `CCOc1ccccc1S(=O)(=O)[C@H]1C[C@@H](c2nc(-c3ccc(F)cc3)no2)C1`, the inhibition [2] is reported as “inactive” and the Efficacy [3] is reported as “inactive”.
In the case of `CCOc1ccccc1S(=O)(=O)N1CC(c2nc(-c3ccccc3F)no2)C1`, the Efficacy [3] is reported as 88%.
`CCOc1ccccc1S(=O)(=O)N1CC(C)(c2nc(-c3ccc(F)cc3)no2)C1` gave an Efficacy [1] of 14%.
For `CCOc1ccccc1S(=O)(=O)N1CC[C@@H](c2nc(-c3ccc(F)cc3)no2)C1`, the IC50 [4] was > 10 µM and the Efficacy [3] was 31%.
With `CCOc1ccccc1S(=O)(=O)N1CC(c2nc(-c3nccs3)no2)C1` the inhibition [2] was “inactive” and the Efficacy [3] was “inactive”.
For `CCOc1ccccc1S(=O)(=O)N1CC(c2cc(-c3ccc(F)cc3)on2)C1`, the inhibition [2] was “inactive” and the Efficacy [3] was “inactive”.
Work on `O=S(=O)(c1ccccc1F)N1CC(c2nc(-c3ccsc3)no2)C1` yielded an Efficacy [1] of 30%.
In the case of `CCOc1ccccc1S(=O)(=O)N1CC(c2nc(-c3ccccc3C(F)(F)F)no2)C1`, the Efficacy ([1]; filed as activator) is reported as 66%.
For `CCOc1ccccc1S(=O)(=O)N1CC(c2nc(-c3cnsc3)no2)C1`, the IC50 [4] was 6.6 µM and the Efficacy [3] was 106%.
`O=S(=O)(c1ccccc1N1CCCCC1)N1CC(c2nc(-c3ccc(F)cc3)no2)C1` showed an Efficacy [3] of 28%.
In the case of `CCOc1ccccc1S(=O)(=O)N1CC(c2nc(-c3cccc(C)c3)no2)C1`, the Efficacy [3] is reported as < 10%.
Compound `CCOc1ccccc1S(=O)(=O)N1CC(c2nc(-c3cccc(C(F)(F)F)c3)no2)C1` has an Efficacy [3] of 48%.
In the case of `O=S(=O)(c1cccc(C(F)(F)F)c1)N1CC(c2nc(-c3ccsc3)no2)C1`, the Efficacy ([1]; filed as activator) is reported as 61%.
In the case of `CCCc1ccccc1S(=O)(=O)N1CC(c2nc(-c3ccsc3)no2)C1`, the Efficacy [3] is reported as 79%.
`CCOc1ncccc1S(=O)(=O)N1CC(c2nc(-c3ccc(F)cc3)no2)C1` showed an Efficacy [3] of 46%.
With `O=S(=O)(c1cccn2ncnc12)N1CC(c2nc(-c3ccc(F)cc3)no2)C1` the Efficacy [1] was 16%.
`CCOc1ccccc1S(=O)(=O)N1CC(c2nc(-c3ccc(F)cc3F)no2)C1` gave an IC50 [4] of 6.5 µM and an Efficacy [3] of 93%.
`CCOc1ccccc1S(=O)(=O)C1CN(c2nc(-c3ccc(F)cc3)no2)C1` showed an Efficacy [3] of 24%.
Compound `COc1ccc(Cl)cc1NC(=O)CN1CCN(S(=O)(=O)N2CCC(C)CC2)CC1` has an IC50 [5] of 2.28 µM and an Efficacy [6] of 95%.
With `O=S(=O)(c1ccccc1N1CCCC1)N1CC(c2nc(-c3ccc(F)cc3)no2)C1` the Efficacy [3] was 92%.
`O=S(=O)(c1ccccc1OC1COC1)N1CC(c2nc(-c3ccc(F)cc3)no2)C1` gave an Efficacy ([1]; filed as activator) of 43%.
`O=S(=O)(c1cccc(F)c1)N1CC(c2nc(-c3ccsc3)no2)C1` gave an Efficacy [1] of 24%.
Compound `CCOc1ccccc1S(=O)(=O)N1CC(c2noc(-c3ccc(F)cc3)n2)C1` has an Efficacy [3] of 45%.
With `CCOc1ccccc1S(=O)(=O)N1CC(c2nc(-c3cccc(F)c3)no2)C1` the inhibition [2] was “inactive” and the Efficacy [3] was “inactive”.
In the case of `CCOc1ccccc1S(=O)(=O)N1CC(c2nc(-c3ccccn3)no2)C1`, the inhibition [2] is reported as “inactive” and the Efficacy [3] is reported as “inactive”.
In the case of `CCOc1ccccc1S(=O)(=O)c1ccc(-c2nc(-c3ccc(F)cc3)no2)cc1`, the inhibition [2] is reported as “inactive” and the Efficacy [3] is reported as “inactive”.
With `CCOc1ccccc1CN1CC(c2nc(-c3ccsc3)no2)C1` the Efficacy [1] was 31%.
With `CCOc1ccccc1S(=O)(=O)N1CC(c2cc(-c3ccc(F)cc3)no2)C1` the inhibition [2] was “inactive” and the Efficacy [3] was “inactive”.
For `CCOc1ccccc1S(=O)(=O)N1CC(c2nc(-c3ccc(C)cc3)no2)C1`, the inhibition [2] was “inactive” and the Efficacy [3] was “inactive”.
`CCOc1ccccc1S(=O)(=O)N1CC(c2nnc(-c3ccc(F)cc3)[nH]2)C1` showed an Efficacy [1] of 31%.
`CCOc1ccccc1S(=O)(=O)N1CC(c2nc(-c3ccc(F)cc3)cn2C)C1` showed an Efficacy [3] of 47%.
With `CCOc1ccccc1S(=O)(=O)N1CC[C@H](c2nc(-c3ccc(F)cc3)no2)C1` the IC50 [4] was > 10 µM and the Efficacy [3] was 63%.
For `CCOc1ccccc1S(=O)(=O)N1CC(F)(c2nc(-c3ccc(F)cc3)no2)C1`, the Efficacy [3] was 98%.
`Cc1nc2c(S(=O)(=O)N3CC(c4nc(-c5ccc(F)cc5)no4)C3)cccn2n1` showed an Efficacy [1] of 16%.
For `O=S(=O)(c1ccc(Cl)cc1)N1CC(c2nc(-c3ccsc3)no2)C1`, the inhibition [2] was “inactive” and the Efficacy [3] was “inactive”.
With `O=S(=O)(c1ccccc1OCC1CC1)N1CC(c2nc(-c3ccc(F)cc3)no2)C1` the Efficacy [3] was 95%.
In the case of `CCOc1ccccc1S(=O)(=O)N1CC(c2nc(-c3cccc(OC)c3)no2)C1`, the Efficacy [1] is reported as < 10%.
In the case of `CCOc1ccccc1S(=O)(=O)N1CC(c2nc(-c3ccc(F)cn3)no2)C1`, the inhibition [2] is reported as “inactive” and the Efficacy [3] is reported as “inactive”.
For `CCOc1ccccc1S(=O)(=O)[C@H]1C[C@H](c2nc(-c3ccc(F)cc3)no2)C1`, the Efficacy [3] was 52%.
Work on `CCOc1ccccc1S(=O)(=O)N1CC(c2cn(-c3ccc(F)cc3)nn2)C1` yielded an Efficacy ([1]; filed as activator) of 41%.
`CCOc1ccccc1S(=O)(=O)N1CC(c2nc(-c3ccc(Cl)cc3)no2)C1` showed an Efficacy [3] of 94%.
